Test results published in ChEMBL document CHEMBL2021883, “Amino acid, dipeptide and pseudodipeptide conjugates of ring-substituted 8-aminoquinolines: synthesis and evaluation of anti-infective, β-haematin inhibition and cytotoxic activities” (Eur J Med Chem, 2012).
In brackets after ≈: the same amount, converted by molar mass. Activity calls are given as the source filed them. Unless noted, no cut-off for these calls is given here.

How the values were obtained:
Plasmodium falciparum [1] = experiment: Antimalarial activity against chloroquine-resistant Plasmodium falciparum W2 assessed as plasmodial LDH activity; format: functional, organism-based
[2] = system: Mycobacterium intracellulare; experiment: Antimicrobial activity against Mycobacterium intracellulare ATCC 23068 by Franzblau method; format: functional, organism-based
Cryptococcus neoformans = experiment: Antifungal activity against Cryptococcus neoformans; format: functional, organism-based
In short: (§1)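 Yeasts and A. fumigatus were tested by broth microdilution following the NCCLS antifungal standards. The highest test concentration was 20.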

Candida albicans [3] = experiment: Fungicidal activity against Candida albicans at 20 ug/ml; format: functional, organism-based
In short: (§2)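 Broth dilution antifungal testing followed the NCCLS reference method for yeasts, with 20 as the highest test concentration. MIC was the lowest concentration with no detectable growth. MFC was the lowest concentration killing the organism.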

[4] = Inhibition of beta-hematin formation; format: functional
Candida albicans [5] = experiment: Antifungal activity against Candida albicans at 20 ug/ml; format: functional, organism-based; in short: as §2
[6] = system: Mycobacterium intracellulare; experiment: Bactericidal activity against Mycobacterium intracellulare ATCC 23068 at 20 ug/ml by Franzblau method; format: functional, organism-based
Vero = experiment: Cytotoxicity against african green monkey Vero cells upto 23.8 […] by neutral dye assay; format: cell-based, Chlorocebus sabaeus
In short: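 Vero monkey kidney cells were exposed to compound up to a highest concentration of 23.8, with viability read by neutral red uptake.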

Staphylococcus aureus [7] = experiment: Antimicrobial activity against methicillin-resistant Staphylococcus aureus ATCC 43300 at 20 ug/ml by CLSI method; format: functional, organism-based
Escherichia coli [8] = experiment: Antimicrobial activity against Escherichia coli ATCC 35218 at 20 ug/ml by CLSI method; format: functional, organism-based
In short: (§3)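 Antibacterial testing used CLSI/NCCLS broth dilution for aerobically growing bacteria, with 20 as the highest test concentration.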

Aspergillus fumigatus = experiment: Antifungal activity against Aspergillus fumigatus; format: functional, organism-based; in short: as §1
[9] = Selectivity index, ratio of IC50 for african green monkey Vero cells to IC50 for chloroquine-sensitive Plasmodium falciparum D6; format: toxicity, cell-based; details: Vero cells versus Plasmodium falciparum D6, read-out: Ratio IC50
[10] = Selectivity index, ratio of IC50 for african green monkey Vero cells to IC50 for chloroquine-resistant Plasmodium falciparum W2; format: toxicity, cell-based; details: Vero cells versus Plasmodium falciparum W2, read-out: Ratio IC50
Escherichia coli [11] = experiment: Antimicrobial activity against Escherichia coli ATCC 35218 by CLSI method; format: functional, organism-based
Pseudomonas aeruginosa = experiment: Antimicrobial activity against Pseudomonas aeruginosa ATCC 27853 by CLSI method; format: functional, organism-based; in short: as §3
Staphylococcus aureus [12] = experiment: Antimicrobial activity against methicillin-resistant Staphylococcus aureus ATCC 43300 by CLSI method; format: functional, organism-based
Staphylococcus aureus [13] = experiment: Bactericidal activity against methicillin-resistant Staphylococcus aureus ATCC 43300 at 20 ug/ml by CLSI method; format: functional, organism-based
In short: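 MBC is the lowest concentration that kills the organism. 20 was the highest concentration tested.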

[14] = system: Mycobacterium intracellulare; experiment: Antimicrobial activity against Mycobacterium intracellulare ATCC 23068 at 20 ug/ml by Franzblau method; format: functional, organism-based
Plasmodium falciparum [15] = experiment: Antimalarial activity against chloroquine-sensitive Plasmodium falciparum D6 assessed as plasmodial LDH activity; format: functional, organism-based
Escherichia coli [16] = experiment: Bactericidal activity against Escherichia coli ATCC 35218 at 20 ug/ml by CLSI method; format: functional, organism-based; in short: as §3
Leishmania donovani = experiment: Antileishmanial activity against Leishmania donovani promastigote by Alamar Blue assay; format: functional, organism-based
Staphylococcus aureus [17] = experiment: Antimicrobial activity against Staphylococcus aureus ATCC 29213 by CLSI method; format: functional, organism-based
Pichia kudriavzevii = experiment: Antifungal activity against Candida krusei; format: functional, organism-based; in short: as §1
Nakaseomyces glabratus = experiment: Antifungal activity against Candida glabrata; format: functional, organism-based; in short: as §1
Plasmodium berghei [18] = experiment: Antimalarial activity against Plasmodium berghei blood-schizont in mouse malaria model assessed as elimination of parasitemia at 100 mg/kg, po for 4 days for 4 days measured after 7 days; format: functional, organism-based; parameters: dose 100 mg/kg
In short: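 P. berghei-infected mice, 6 per group, received compound orally once daily for 4 days at 10, 25, 50 or 100 mg/kg/day. "Active" meant all treated animals were parasitaemia-negative up to D+7. "Curative" meant complete parasite elimination with survival to D+60. Outcomes were recorded as cured/total.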

Plasmodium berghei [19] = experiment: Antimalarial activity against Plasmodium berghei blood-schizont in mouse malaria model assessed as elimination of parasitemia at 100 mg/kg, po for 4 days for 4 days measured after 4 days; format: functional, organism-based; parameters: dose 100 mg/kg
[20] = Plasmodium falciparum, W2, read-out: IC50
[21] = Plasmodium falciparum, D6, read-out: IC50
[22] = Leishmania donovani, read-out: IC50

Row | SMILES | IC50 (Plasmodium falciparum [1]; [20]) [µg/mL] | Activity [2] | IC50 (Cryptococcus neoformans) [µg/mL] | MFC (Cryptococcus neoformans) [µg/mL] | MIC (Cryptococcus neoformans) [µg/mL] | Activity (Candida albicans [3]) | IC50 [4] [µM] | Activity (Candida albicans [5]) | Activity [6] | IC50 (Vero) | Activity (Staphylococcus aureus [7]) | Activity (Escherichia coli [8]) | Activity (Aspergillus fumigatus) | selectivity ratio [9] | selectivity ratio [10] | Activity (Pseudomonas aeruginosa) | Activity (Staphylococcus aureus [12]) | Activity (Staphylococcus aureus [13]) | IC50 (Plasmodium falciparum [15]; [21]) [µg/mL] | Activity (Escherichia coli [16]) | other results
1 | COc1cc(NC(C)CCCNC(=O)C[C@H](NC(=O)[C@@H](N)CCCNC(=N)N)C(=O)O)c2nc(C(C)(C)C)ccc2c1 (some centres undefined) | 2.8 (≈ 4.77 µM) | inactive | 15 (≈ 25.6 µM) | 20 (≈ 34.1 µM) | 20 (≈ 34.1 µM) | inactive | 115 | inactive | inactive | Non-toxic | inactive | inactive | inactive | > 7.2 | > 8.5 | inactive | inactive | inactive | 3.3 (≈ 5.62 µM) | inactive | IC50 (Escherichia coli [11]): 15 µg/mL (≈ 25.6 µM); Activity [14]: inactive; IC50 (Leishmania donovani): Not Active; IC90 (Leishmania donovani): inactive
2 | COc1cc(NC(C)CCCNC(=O)C[C@H](NC(=O)[C@@H](N)CCCCN)C(=O)O)c2nc(C(C)(C)C)ccc2c1 (some centres undefined) | 2.8 (≈ 5.01 µM) | inactive | 3.5 (≈ 6.26 µM) | 5 (≈ 8.95 µM) | 5 (≈ 8.95 µM) | inactive | 131 | inactive | inactive | Non-toxic | inactive |  | inactive | > 6.2 | > 8.5 | inactive | inactive | inactive | 3.8 (≈ 6.8 µM) | inactive | IC50 (Escherichia coli [11]): 15 µg/mL (≈ 26.8 µM); MIC (Escherichia coli [11]): 20 µg/mL (≈ 35.8 µM); Activity [14]: inactive; IC90 (Leishmania donovani; Leishmania donovani): 31 µg/mL (≈ 55.5 µM); IC50 (Leishmania donovani; [22]): 9.4 µg/mL (≈ 16.8 µM)
3 | COc1cc(NC(C)CCCNC(=O)[C@@H](CCCN)NC(=O)[C@H](N)CCCN)c2nc(C(C)(C)C)ccc2c1 (some centres undefined) | 3.3 (≈ 6.07 µM) |  | 3.5 (≈ 6.44 µM) | 5 (≈ 9.2 µM) | 5 (≈ 9.2 µM) | inactive | 39 | inactive | inactive | Non-toxic | inactive | inactive | inactive | > 5 | > 7.21 | inactive | inactive | inactive | 4.76 (≈ 8.75 µM) | inactive | IC50 [2]: 10 µg/mL (≈ 18.4 µM); MIC [2]: 20 µg/mL (≈ 36.8 µM); Activity (Escherichia coli [11]): inactive; IC90 (Leishmania donovani; Leishmania donovani): 38 µg/mL (≈ 69.9 µM); IC50 (Leishmania donovani; [22]): 20 µg/mL (≈ 36.8 µM)
4 | COc1cc(NC(C)CCCNC(=O)[C@@H](CCCNC(=N)N)NC(=O)[C@H](N)CCCNC(=N)N)c2nc(C(C)(C)C)ccc2c1 (some centres undefined) |  | inactive | 3.55 (≈ 5.65 µM) | 10 (≈ 15.9 µM) | 10 (≈ 15.9 µM) | inactive | > 1000 | inactive | inactive | Non-toxic |  | inactive | inactive |  |  | inactive |  |  |  | inactive | IC50 (Plasmodium falciparum [1]): Not Active; IC50 (Staphylococcus aureus [17]): 11.2 µg/mL (≈ 17.8 µM); MBC (Staphylococcus aureus [17]): 20 µg/mL (≈ 31.9 µM); MIC (Staphylococcus aureus [17]): 20 µg/mL (≈ 31.9 µM); IC50 (Pichia kudriavzevii): 7.08 µg/mL (≈ 11.3 µM); MFC (Pichia kudriavzevii): 10 µg/mL (≈ 15.9 µM); MIC (Pichia kudriavzevii): 10 µg/mL (≈ 15.9 µM); Activity (Escherichia coli [11]): inactive; IC50 (Staphylococcus aureus [12]): 5.96 µg/mL (≈ 9.49 µM); MBC (Staphylococcus aureus [12]): 20 µg/mL (≈ 31.9 µM); MIC (Staphylococcus aureus [12]): 10 µg/mL (≈ 15.9 µM); IC50 (Nakaseomyces glabratus): 12.4 µg/mL (≈ 19.8 µM); MFC (Nakaseomyces glabratus): 20 µg/mL (≈ 31.9 µM); MIC (Nakaseomyces glabratus): 20 µg/mL (≈ 31.9 µM); Activity [14]: inactive; IC50 (Plasmodium falciparum [15]): Not Active; IC90 (Leishmania donovani; Leishmania donovani): 34 µg/mL (≈ 54.2 µM); IC50 (Leishmania donovani; [22]): 20 µg/mL (≈ 31.9 µM)
5 | COc1cc(NC(C)CCCNC(=O)CC[C@H](NC(=O)[C@@H](N)CCCNC(=N)N)C(=O)O)c2nc(C(C)(C)C)ccc2c1 (some centres undefined) | 2 (≈ 3.33 µM) | inactive | 15 (≈ 25 µM) | 20 (≈ 33.3 µM) | 20 (≈ 33.3 µM) | inactive | 96 | inactive |  | Non-toxic |  |  | inactive | > 10.3 | > 11.9 | inactive | inactive |  | 2.3 (≈ 3.83 µM) |  | Activity (Staphylococcus aureus [17]): inactive; Activity (Escherichia coli [11]): inactive; Activity (Plasmodium berghei [18]): inactive; Activity (Plasmodium berghei [19]): inactive; IC50 (Leishmania donovani): Not Active; IC90 (Leishmania donovani): inactive
